Results published in ChEMBL document CHEMBL3769317, “Aminothiazoles as Potent and Selective Sirt2 Inhibitors: A Structure-Activity Relationship Study” (J Med Chem, 2016).

How the values were obtained:
[1] = target: T1, NAD-dependent protein deacetylase sirtuin-1 (Homo sapiens) (UniProt Q96EB6); assay: Inhibition of GST-tagged human SIRT1 (133 to 747 amino acids) using ZMAL as substrate at 200 uM after 4 hrs by fluorescence-based microplate reader method
T1 sequence (whole entry): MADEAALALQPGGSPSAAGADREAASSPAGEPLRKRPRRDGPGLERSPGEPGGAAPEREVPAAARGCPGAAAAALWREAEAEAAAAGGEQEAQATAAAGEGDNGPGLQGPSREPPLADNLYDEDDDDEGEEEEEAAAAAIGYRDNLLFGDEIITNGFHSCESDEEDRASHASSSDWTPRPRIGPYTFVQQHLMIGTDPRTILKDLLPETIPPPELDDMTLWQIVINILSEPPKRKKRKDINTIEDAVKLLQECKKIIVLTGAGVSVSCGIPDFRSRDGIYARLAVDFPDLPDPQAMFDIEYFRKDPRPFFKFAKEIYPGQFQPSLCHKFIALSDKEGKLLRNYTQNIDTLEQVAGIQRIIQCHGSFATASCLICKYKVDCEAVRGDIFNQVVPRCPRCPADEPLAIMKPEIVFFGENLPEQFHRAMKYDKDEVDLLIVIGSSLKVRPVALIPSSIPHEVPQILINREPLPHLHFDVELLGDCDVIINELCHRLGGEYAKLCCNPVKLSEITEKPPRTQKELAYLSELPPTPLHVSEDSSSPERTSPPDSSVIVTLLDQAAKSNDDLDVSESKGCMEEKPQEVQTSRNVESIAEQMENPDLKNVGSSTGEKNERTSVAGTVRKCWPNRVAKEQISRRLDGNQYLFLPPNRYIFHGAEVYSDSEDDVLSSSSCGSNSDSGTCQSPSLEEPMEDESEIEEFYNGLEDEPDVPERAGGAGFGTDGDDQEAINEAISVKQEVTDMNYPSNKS

[2] = target: T2, NAD-dependent protein deacetylase sirtuin-2 (Homo sapiens, UniProt Q8IXJ6); assay: Inhibition of N-terminal his6-tagged human SIRT2 (25 to 389 amino acids) using ZMAL as substrate after 4 hrs by fluorescence-based microplate reader method
T2 sequence (Q8IXJ6 whole entry): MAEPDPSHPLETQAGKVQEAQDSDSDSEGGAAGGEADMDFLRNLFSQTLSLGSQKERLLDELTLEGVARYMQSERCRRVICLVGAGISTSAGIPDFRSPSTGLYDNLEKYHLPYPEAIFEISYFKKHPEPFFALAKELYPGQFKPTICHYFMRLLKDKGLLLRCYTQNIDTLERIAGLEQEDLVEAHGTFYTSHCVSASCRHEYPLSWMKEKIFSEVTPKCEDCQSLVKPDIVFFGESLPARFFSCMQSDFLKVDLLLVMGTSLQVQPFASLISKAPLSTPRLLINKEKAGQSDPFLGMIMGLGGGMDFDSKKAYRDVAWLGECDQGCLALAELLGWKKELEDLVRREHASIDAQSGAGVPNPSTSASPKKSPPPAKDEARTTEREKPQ

[3] = target: T3, NAD-dependent protein deacetylase sirtuin-2 (Homo sapiens) (UniProt Q8IXJ6); assay: Inhibition of N-terminal his6-tagged human SIRT2 (25 to 389 amino acids) using ZMAL as substrate at 50 uM after 4 hrs by fluorescence-based microplate reader method
T3 sequence (whole entry): T2 sequence (Q8IXJ6 whole entry)
How it was run: (§1)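 Fluorogenic deacetylation assay: hSirt1 133-747 or hSirt2 25-389 in 50 mM Tris, 137 mM NaCl, 2.7 mM KCl, pH 8.0, with NAD+ 500 µM and ZMAL (Cbz-Lys(acetyl)-AMC) 10,5 µM final, inhibitor in DMSO (5% v/v final). Control conversion kept near 15-30%. 4 h at 37 °C, then trypsin/nicotinamide stop for 20 min at 37 °C. Fluorescence read at 390/460 nm. % inhibition taken against no-inhibitor controls. At least duplicates.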

[4] = target: T3, NAD-dependent protein deacetylase sirtuin-2 (Homo sapiens); assay: Inhibition of N-terminal his6-tagged human SIRT2 (25 to 389 amino acids) using ZMAL as substrate at 500 uM after 4 hrs by fluorescence-based microplate reader method; how it was run: as §1
[5] = target: T3, NAD-dependent protein deacetylase sirtuin-2 (Homo sapiens); assay: Inhibition of N-terminal his6-tagged human SIRT2 (25 to 389 amino acids) using ZMAL as substrate at 10 uM after 4 hrs by fluorescence-based microplate reader method; how it was run: as §1
[6] = target: T3, NAD-dependent protein deacetylase sirtuin-2 (Homo sapiens); assay: Inhibition of N-terminal his6-tagged human SIRT2 (25 to 389 amino acids) using ZMAL as substrate at 250 uM after 4 hrs by fluorescence-based microplate reader method; how it was run: as §1

## CCC(Sc1nc(C)cc(C)n1)C(=O)Nc1ncc(Cc2cccc3ccc(Cl)cc23)s1 (racemic)
[1]
  inhibition: < 10%
[2]
  IC50: 0.32 µM

## O=C(CSc1nnc(-c2ccccc2)c(-c2ccccc2)n1)Nc1nnc(-c2ccccc2)s1
[1]
  inhibition: < 10%
[2]
  IC50: 19.9 µM

## Nc1cc(N)nc(SCC(=O)Nc2ncc(Cc3cccc4ccccc34)s2)n1
[3]
  inhibition: 25%
[1]
  inhibition: < 10%

## COc1ccc(Cc2cnc(NC(=O)C(C)Sc3nc(C)cc(C)n3)s2)cc1 (racemic)
[1]
  inhibition: 27%
[2]
  IC50: 14.6 µM

## Cc1cc(C)nc(SC(C)C(=O)Nc2ncc(Cc3ccc(-c4ccccc4)cc3)s2)n1 (racemic)
[1]
  inhibition: 14%
[2]
  IC50: 33 µM

## Cc1cc(C)nc(SCC(N)=O)n1
[3]
  inhibition: < 10%
[1]
  inhibition: < 10%

## CCOc1ccc2nc(NC(=O)CSc3nc(C)cc(C)n3)sc2c1
[1]
  inhibition: 16%
[2]
  IC50: 77.8 µM

## Cc1nc(SCC(=O)Nc2ncc(Cc3cccc4ccccc34)s2)nc(C)c1C
[1]
  inhibition: < 10%
[2]
  IC50: 15 µM

## CCOc1cccc(Cc2cnc(NC(=O)CSc3nc(C)cc(C)n3)s2)c1
[1]
  inhibition: < 10%
[2]
  IC50: 1.33 µM

## Cc1cc(C)nc(SCC(=O)Nc2ncc(Cc3ccc(-c4ccccc4)cc3)s2)n1
[1]
  inhibition: 29%
[2]
  IC50: 164 µM

## O=C(CSc1ccc(Cl)cc1)Nc1ncc(Cc2cccc3ccccc23)s1
[3]
  inhibition: < 10%
[1]
  inhibition: < 10%

## Cc1ccc(Cc2cnc(NC(=O)CSc3nc(C)cc(C)n3)s2)cc1
[1]
  inhibition: 16%
[2]
  IC50: 4.72 µM

## CCc1cc(CC)nc(SCC(=O)Nc2ncc(Cc3cccc(C)c3)s2)n1
[3]
  inhibition: < 10%
[1]
  inhibition: < 10%

## CC(=O)Nc1ncc(C)s1
[3]
  inhibition: < 10%
[1]
  inhibition: < 10%

## Cc1cc(C)nc(SCC(=O)Nc2nnc(C)s2)n1
[3]
  inhibition: < 10%
[1]
  inhibition: < 10%

## CCc1cc(CC)nc(SCC(=O)Nc2ncc(Cc3ccc(-c4ccccc4)cc3)s2)n1
[3]
  inhibition: 31%
[1]
  inhibition: 10%

## Cc1cc(C)cc(SCC(=O)Nc2ncc(Cc3cccc4ccccc34)s2)c1
[1]
  inhibition: 16%
[2]
  IC50: 207 µM

## CC(=O)Nc1ncc(Cc2cccc3ccccc23)s1
[3]
  inhibition: < 10%
[1]
  inhibition: < 10%
[4]
  inhibition: 84%

## Cc1cc(C)nc(SCC(=O)Nc2ncc(Cc3c(C)ccc4ccccc34)s2)n1
[1]
  inhibition: < 10%
[2]
  IC50: 0.31 µM

## O=C(CSc1cccc(O)c1)Nc1ncc(Cc2cccc3ccccc23)s1
[1]
  inhibition: < 10%
[2]
  IC50: 143 µM

## O=C(CSc1ncccn1)Nc1ncc(Cc2ccccc2)s1
[1]
  inhibition: 12%

## O=C(CSc1ncccn1)Nc1ncc(Cc2cccc3ccccc23)s1
[1]
  inhibition: 17%
[2]
  IC50: 2.34 µM

## Cc1cc(C)nc(S[C@H](C)C(=O)Nc2ncc(Cc3cccc4ccccc34)s2)n1
[1]
  inhibition: < 10%
[2]
  IC50: 9.77 µM

## Cc1cc(C)nc(SCC(=O)Nc2nnc(Cc3cccc4ccccc34)s2)n1
[1]
  inhibition: < 10%
[2]
  IC50: 1.89 µM

## CCc1cc(CC)nc(SCC(=O)Nc2ncc(Cc3ccc(OC)cc3)s2)n1
[3]
  inhibition: 48%
[1]
  inhibition: 17%

## Cc1cc(C)nc(SCC(=O)Nc2ncc(Cc3cccc4cc(Cl)ccc34)s2)n1
[1]
  inhibition: 20%
[2]
  IC50: 0.48 µM

## CCc1cc(CC)nc(SCC(=O)Nc2ncc(Cc3ccc(Cl)cc3)s2)n1
[3]
  inhibition: 38%
[1]
  inhibition: 18%

## CCCc1cc(O)nc(SCC(=O)Nc2ncc(Cc3cccc4ccccc34)s2)n1
[1]
  inhibition: 22%
[2]
  IC50: 127 µM

## CCC(Sc1nc(C)cc(C)n1)C(=O)Nc1ncc(Cc2cccc3ccccc23)s1 (racemic)
[1]
  inhibition: 35%
[2]
  IC50: 0.54 µM

## Cc1cc(C)nc(SCC(=O)Nc2nnc(Cc3ccc(Br)cc3)s2)n1
[1]
  inhibition: < 10%
[2]
  IC50: 168 µM

## CCCCCC(=O)Nc1ncc(Cc2cccc3ccccc23)s1
[3]
  inhibition: 48%
[1]
  inhibition: < 10%
[4]
  inhibition: 77%
[5]
  inhibition: < 10%

## Cc1cc(C)nc(SCC(=O)Nc2nnc(Cc3ccccc3)s2)n1
[3]
  inhibition: 18%
[1]
  inhibition: < 10%

## NC(=O)c1ccc[n+](CC(=O)Nc2ncc(Cc3cccc4ccccc34)s2)c1
[1]
  inhibition: 39%
[2]
  IC50: 289 µM

## Cc1cc(C)nc(SCC(=O)Nc2nnc(-c3ccccc3)s2)n1
[3]
  inhibition: 20%
[1]
  inhibition: < 10%

## CCc1cc(CC)nc(SCC(=O)Nc2ncc(Cc3cccc4ccccc34)s2)n1
[1]
  inhibition: < 10%
[2]
  IC50: 45.6 µM

## CCc1cc(CC)nc(SC(C)C(=O)Nc2ncc(Cc3ccc(OC)cc3)s2)n1 (racemic)
[3]
  inhibition: 40%
[1]
  inhibition: 18%

## Cc1ccccc1Cc1cnc(NC(=O)CSc2ncccn2)s1
[3]
  inhibition: < 10%
[1]
  inhibition: 11%

## O=C(CSc1nc(-c2ccccc2)cc(-c2ccccc2)n1)Nc1ncc(Cc2ccc(Cl)cc2)s1
[3]
  inhibition: 46%
[1]
  inhibition: 11%

## Cc1cc(C)nc(SCC(=O)Nc2ncc(Cc3ccccc3C)s2)n1
[3]
  inhibition: 52%
[1]
  inhibition: 14%

## CC(Sc1ncccn1)C(=O)Nc1ncc(Cc2cccc3ccccc23)s1 (racemic)
[1]
  inhibition: 21%
[2]
  IC50: 1.92 µM

## Cc1cc(C)nc(SCC(=O)Nc2ncc(Cc3ccc(Cl)cc3)s2)n1
[1]
  inhibition: < 10%
[2]
  IC50: 3.4 µM

## Cc1cc(C)nc(SC(C)C(=O)Nc2ncc(Cc3cccc4ccc(Cl)cc34)s2)n1 (racemic)
[1]
  inhibition: < 10%
[2]
  IC50: 0.54 µM

## Cc1cc(O)nc(SCC(=O)Nc2ncc(Cc3cccc4ccccc34)s2)n1
[3]
  inhibition: 35%
[1]
  inhibition: < 10%

## Nc1ccccc1SCC(=O)Nc1ncc(Cc2cccc3ccccc23)s1
[3]
  inhibition: 36%
[1]
  inhibition: < 10%

## COc1ccc(Cc2cnc(NC(=O)/C=C/c3ccco3)s2)cc1
[3]
  inhibition: 18%
[1]
  inhibition: 28%

## Cc1cc(C)nc(SCC(=O)N(C)c2ncc(Cc3cccc4ccccc34)s2)n1
[1]
  inhibition: < 10%
[2]
  IC50: > 100 µM

## Cc1cc(C)nc(S[C@@H](C)C(=O)Nc2ncc(Cc3cccc4ccccc34)s2)n1
[1]
  inhibition: < 10%
[2]
  IC50: 0.26 µM

## Cc1cccc(Cc2cnc(NC(=O)CSc3nc(C)cc(C)n3)s2)c1
[1]
  inhibition: 18%
[2]
  IC50: 1.64 µM

## Cc1ccnc(SCC(=O)Nc2ncc(Cc3cccc4ccccc34)s2)n1
[1]
  inhibition: < 10%
[2]
  IC50: 1.45 µM

## Cc1cc(C)nc(SCC(=O)Nc2nnc(C(F)(F)F)s2)n1
[1]
  inhibition: 12%
[2]
  IC50: 503 µM

## Cc1cc(C)nc(SCC(=O)Nc2nc(-c3ccc4ccccc4c3)cs2)n1
[3]
  inhibition: 35%
[1]
  inhibition: 23%

## Cc1cc(C)nc(SC(C)C(=O)Nc2ncc(Cc3cccc4ccccc34)s2)n1 (racemic)
[1]
  inhibition: 17%
[2]
  IC50: 0.42 µM

## COc1ccc(Cc2cnc(NC(=O)CSc3nc(C)cc(C)n3)s2)cc1
[3]
  inhibition: 48%
[1]
  inhibition: < 10%

## Cc1cc(C)nc(SCC(=O)Nc2ncc(Cc3ccc4ccccc4c3)s2)n1
[1]
  inhibition: < 10%

## Cc1cc(C)nc(SCC(=O)Nc2nnc(Cc3ccc(Cl)cc3)s2)n1
[1]
  inhibition: < 10%
[2]
  IC50: 30.9 µM

## Cc1cc(C)nc(SCC(=O)Nc2ncc(Cc3cccc4ccc(Br)cc34)s2)n1
[1]
  inhibition: < 10%
[2]
  IC50: 0.21 µM

## Cc1cc(C)nc(SCC(=O)Nc2ncc(C(=O)Nc3cccc4ccccc34)s2)n1
[1]
  inhibition: < 10%
[2]
  IC50: 33 µM

## Cc1cc(C)nc(SCC(=O)Nc2ncc(C)s2)n1
[1]
  inhibition: < 10%
[6]
  inhibition: 24%
